The source of these data is ChEMBL document CHEMBL1147076, “Antitumor activity of MLN8054, an orally active small-molecule inhibitor of Aurora A kinase” (Proc Natl Acad Sci U S A, 2007).

Activity calls are given as the source filed them. The calls are words filed in the database; no cut-off is given here.

Series [1] addresses Fibroblast growth factor receptor 4 (Homo sapiens) (UniProt P22455). Kind of series: Activity of human FGFR4 kinase at 1 uM.
Series [2] has as its target Tyrosine-protein kinase JAK2 (Homo sapiens) (UniProt O60674). Kind of series: Activity of human JAK2 kinase at 1 uM.
The target of series [3] is Tyrosine-protein kinase JAK3 (Homo sapiens) (UniProt P52333). Kind of series: Activity of human JAK3 kinase at 1 uM.
In series [4] the target is Tyrosine-protein kinase Lyn (Mus musculus) (UniProt P25911). The series is described as follows: Activity of mouse Lyn kinase at 1 uM. Summed up: (§1)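 Single-point screen in a 226-kinase panel run by an outside service. Test compound at 1 μM with ATP at 10 μM in every assay. Other assay conditions are not given.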
Chain of Tyrosine-protein kinase Lyn (Mus musculus) (P25911 whole entry): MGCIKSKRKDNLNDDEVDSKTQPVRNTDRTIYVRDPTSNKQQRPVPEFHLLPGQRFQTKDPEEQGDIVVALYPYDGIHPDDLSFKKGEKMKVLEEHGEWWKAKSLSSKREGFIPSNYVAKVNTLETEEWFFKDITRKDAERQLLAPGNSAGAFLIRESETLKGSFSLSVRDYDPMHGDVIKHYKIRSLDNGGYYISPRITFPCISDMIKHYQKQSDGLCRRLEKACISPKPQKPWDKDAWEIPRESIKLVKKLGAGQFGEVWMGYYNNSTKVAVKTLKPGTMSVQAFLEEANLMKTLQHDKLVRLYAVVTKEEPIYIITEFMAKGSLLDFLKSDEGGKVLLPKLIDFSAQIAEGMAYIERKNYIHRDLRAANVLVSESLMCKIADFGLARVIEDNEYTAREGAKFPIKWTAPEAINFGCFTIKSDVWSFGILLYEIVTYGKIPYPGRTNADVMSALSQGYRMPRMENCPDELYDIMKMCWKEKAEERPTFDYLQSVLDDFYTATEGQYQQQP
Series [5] concerns the target Dual specificity mitogen-activated protein kinase kinase 1 (Homo sapiens) (UniProt Q02750). Kind of series: Activity of human MEK1 kinase at 1 uM.
The target of series [6] is Serine/threonine-protein kinase 24 (Homo sapiens) (UniProt Q9Y6E0). Kind of series: Activity of human MST3 kinase at 1 uM.
Chain of Serine/threonine-protein kinase 24 (Homo sapiens) (Q9Y6E0 whole entry, looked up): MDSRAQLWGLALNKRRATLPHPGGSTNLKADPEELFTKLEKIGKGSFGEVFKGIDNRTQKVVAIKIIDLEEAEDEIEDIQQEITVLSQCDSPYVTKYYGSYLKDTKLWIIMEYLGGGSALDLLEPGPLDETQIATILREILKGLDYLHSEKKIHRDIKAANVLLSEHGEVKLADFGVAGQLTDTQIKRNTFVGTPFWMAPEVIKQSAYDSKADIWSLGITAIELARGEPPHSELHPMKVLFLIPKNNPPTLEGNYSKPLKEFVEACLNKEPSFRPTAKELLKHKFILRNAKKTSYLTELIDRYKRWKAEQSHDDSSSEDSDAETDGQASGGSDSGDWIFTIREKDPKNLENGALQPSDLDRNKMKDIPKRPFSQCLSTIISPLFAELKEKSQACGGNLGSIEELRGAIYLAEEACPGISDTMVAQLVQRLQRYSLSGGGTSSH
Series [7] has as its target Serine/threonine-protein kinase Nek2 (Homo sapiens) (UniProt P51955). The series is described as follows: Activity of human NEK2 kinase at 1 uM.
Series [8] addresses Serine/threonine-protein kinase Nek6 (Homo sapiens) (UniProt Q9HC98). Kind of series: Activity of human NEK6 kinase at 1 uM. In short, it runs like this: as §1
Another series is filed under the species Homo sapiens. The series is described as follows: Activity of human PKA kinase at 1 uM. Summed up:
as §1

The target in series [9] is Protein kinase C beta type (Homo sapiens) (UniProt P05771). Kind of series: Activity of human PKC-beta-1 kinase at 1 uM. Summed up:
as §1

Series [10] has as its target Protein kinase C iota type (Homo sapiens) (UniProt P41743). The series is described as follows: Activity of human PKCiota kinase at 1 uM. In short, it runs like this: (§2)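 Single-point kinase profiling: each kinase in a 226-kinase panel tested with compound at 1 μM and ATP at 10 μM in every assay, run by an external screening service.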
Series [11] concerns the target MAP kinase-activated protein kinase 5 (Homo sapiens) (UniProt Q8IW41). Kind of series: Activity of human PRAK kinase at 1 uM. In short, it runs like this:
as §1

Series [12] deals with Rho-associated protein kinase 2 (Rattus norvegicus) (UniProt Q62868). Kind of series: Activity of rat ROCK2 kinase at 1 uM. Summed up: as §1
For series [13], the system named is Mitogen-activated protein kinase 14 (Homo sapiens), Q16539 [T106M]. Kind of series: Activity of human SAPK2a T106M mutant kinase at 1 uM. Summed up: (§3)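 Single-concentration screen across a 226-kinase panel run by an outside provider; test compound at 1 μM with 10 μM ATP in every assay. Other conditions not detailed.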
Chain of Mitogen-activated protein kinase 14 (Homo sapiens), Q16539 [T106M] (Q16539 whole entry T106M): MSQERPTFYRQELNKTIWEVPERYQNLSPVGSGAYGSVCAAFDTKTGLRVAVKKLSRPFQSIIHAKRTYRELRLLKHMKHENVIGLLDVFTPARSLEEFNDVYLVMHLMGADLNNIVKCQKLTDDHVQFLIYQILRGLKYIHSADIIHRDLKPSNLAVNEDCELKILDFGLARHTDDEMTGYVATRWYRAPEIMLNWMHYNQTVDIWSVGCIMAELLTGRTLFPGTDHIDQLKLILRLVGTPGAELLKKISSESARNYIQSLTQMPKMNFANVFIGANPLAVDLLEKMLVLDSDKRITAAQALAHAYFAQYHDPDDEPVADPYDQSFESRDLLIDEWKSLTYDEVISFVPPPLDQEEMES
Series [14] in a line: Plasma concentration in human HCT116 cells xenografted in mouse at 30 mg/kg, po after 24 hrs. Details: dose 30 mg/kg, route oral. It is filed as ADME, organism-based, HCT-116.
Series [15] has as its target Tyrosine-protein kinase CSK (Homo sapiens) (UniProt P41240). Kind of series: Activity of human CSK kinase at 1 uM. In short, it runs like this: as §2
Series [16] addresses Ephrin type-A receptor 1 (Homo sapiens) (UniProt P21709). Kind of series: Activity of human EphA1 kinase at 1 uM. Summed up:
as §2

Series [17] concerns the target Ephrin type-A receptor 4 (Homo sapiens) (UniProt P54764). The series is described as follows: Activity of human EphA4 kinase at 1 uM.
Series [18] addresses Serine/threonine-protein kinase WNK2 (Homo sapiens) (UniProt Q9Y3S1). Kind of series: Activity of human WNK2 kinase at 1 uM. Summed up: as §3
Series [19] concerns PC-3. Kind of series: Induction of apoptosis in human PC3 cells assessed as PARP cleavage at 1 uM after 48 hrs by Western blot method. It is filed as functional, cell-based.
Series [20] deals with PC-3. The series is described as follows: Induction of apoptosis in human PC3 cells assessed as PARP cleavage at 4 uM after 24 hrs by Western blot method. It is filed as functional, cell-based. In general terms: Immunoblotting shows a protein as a band on a membrane.
A further series concerns MDA-MB-231. Kind of series: Antiproliferative activity against human MDAMB231 cells after 96 hrs by BrdU cell proliferation ELISA. It is filed as functional, cell-based. Conditions: MDA-MB-231, 96 h. Summed up:
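BrdU incorporation proliferation assay on cultured human tumor lines; IC50 values derived from growth inhibition.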
In general terms: ELISA stands for enzyme-linked immunosorbent assay.

A further series has as its system SK-OV-3. Kind of series: Antiproliferative activity against human SKOV3 cells after 96 hrs by BrdU cell proliferation ELISA. It is filed as functional, cell-based. Conditions: SK-OV-3, 96 h.
Series [21] concerns the target Tyrosine-protein kinase Yes (Homo sapiens) (UniProt P07947). The series is described as follows: Inhibition of Yes kinase at 1 uM. Summed up:
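Single-point screen within a 226-kinase panel, with compound at 1 μM and ATP at 10 μM in all assays.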

Chain of Serine/threonine-protein kinase Nek6 (Homo sapiens) (Q9HC98 whole entry): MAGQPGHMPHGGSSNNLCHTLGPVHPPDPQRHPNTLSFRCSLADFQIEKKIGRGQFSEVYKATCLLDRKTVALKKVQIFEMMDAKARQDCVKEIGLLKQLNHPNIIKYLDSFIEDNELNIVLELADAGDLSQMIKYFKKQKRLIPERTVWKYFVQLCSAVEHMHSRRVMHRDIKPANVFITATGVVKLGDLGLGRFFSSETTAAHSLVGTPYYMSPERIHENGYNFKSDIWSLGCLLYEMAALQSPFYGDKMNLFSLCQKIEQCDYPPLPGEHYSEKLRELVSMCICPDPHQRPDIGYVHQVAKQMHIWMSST
Chain of Dual specificity mitogen-activated protein kinase kinase 1 (Homo sapiens) (Q02750 whole entry): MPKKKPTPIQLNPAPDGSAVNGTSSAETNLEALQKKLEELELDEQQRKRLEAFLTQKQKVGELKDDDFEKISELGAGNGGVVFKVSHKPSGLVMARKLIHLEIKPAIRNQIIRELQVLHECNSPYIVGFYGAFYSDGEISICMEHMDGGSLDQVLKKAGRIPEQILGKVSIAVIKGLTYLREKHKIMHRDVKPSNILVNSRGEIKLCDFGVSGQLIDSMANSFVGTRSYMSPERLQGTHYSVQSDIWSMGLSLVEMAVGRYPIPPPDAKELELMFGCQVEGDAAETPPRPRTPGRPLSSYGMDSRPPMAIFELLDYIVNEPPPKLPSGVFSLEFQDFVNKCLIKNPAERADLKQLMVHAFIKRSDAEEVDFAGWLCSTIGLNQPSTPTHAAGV
Chain of Ephrin type-A receptor 1 (Homo sapiens) (P21709 whole entry): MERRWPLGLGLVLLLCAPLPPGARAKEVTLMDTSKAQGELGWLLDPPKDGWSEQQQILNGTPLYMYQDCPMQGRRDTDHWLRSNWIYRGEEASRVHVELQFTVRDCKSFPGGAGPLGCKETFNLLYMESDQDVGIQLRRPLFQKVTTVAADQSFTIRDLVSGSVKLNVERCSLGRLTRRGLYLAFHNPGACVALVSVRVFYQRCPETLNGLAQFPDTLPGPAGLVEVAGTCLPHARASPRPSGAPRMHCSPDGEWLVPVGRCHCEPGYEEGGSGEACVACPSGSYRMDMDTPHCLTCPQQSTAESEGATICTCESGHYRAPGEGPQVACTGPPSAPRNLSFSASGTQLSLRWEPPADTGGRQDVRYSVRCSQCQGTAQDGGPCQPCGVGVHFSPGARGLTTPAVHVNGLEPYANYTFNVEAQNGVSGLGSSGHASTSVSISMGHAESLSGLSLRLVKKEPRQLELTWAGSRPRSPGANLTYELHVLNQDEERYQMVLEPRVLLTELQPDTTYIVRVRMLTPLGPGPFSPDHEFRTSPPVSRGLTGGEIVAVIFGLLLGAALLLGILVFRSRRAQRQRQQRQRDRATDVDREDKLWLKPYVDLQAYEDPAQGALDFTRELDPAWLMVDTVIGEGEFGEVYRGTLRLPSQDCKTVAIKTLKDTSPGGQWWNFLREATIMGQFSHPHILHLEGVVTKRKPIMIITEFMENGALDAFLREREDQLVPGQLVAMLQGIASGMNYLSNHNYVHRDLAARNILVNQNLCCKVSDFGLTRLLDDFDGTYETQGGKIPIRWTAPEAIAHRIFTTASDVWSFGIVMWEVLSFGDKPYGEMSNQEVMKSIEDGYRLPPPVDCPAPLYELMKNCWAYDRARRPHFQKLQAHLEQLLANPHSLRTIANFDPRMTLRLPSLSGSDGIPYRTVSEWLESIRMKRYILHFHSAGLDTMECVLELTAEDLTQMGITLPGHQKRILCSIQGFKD
Chain of MAP kinase-activated protein kinase 5 (Homo sapiens) (Q8IW41 whole entry): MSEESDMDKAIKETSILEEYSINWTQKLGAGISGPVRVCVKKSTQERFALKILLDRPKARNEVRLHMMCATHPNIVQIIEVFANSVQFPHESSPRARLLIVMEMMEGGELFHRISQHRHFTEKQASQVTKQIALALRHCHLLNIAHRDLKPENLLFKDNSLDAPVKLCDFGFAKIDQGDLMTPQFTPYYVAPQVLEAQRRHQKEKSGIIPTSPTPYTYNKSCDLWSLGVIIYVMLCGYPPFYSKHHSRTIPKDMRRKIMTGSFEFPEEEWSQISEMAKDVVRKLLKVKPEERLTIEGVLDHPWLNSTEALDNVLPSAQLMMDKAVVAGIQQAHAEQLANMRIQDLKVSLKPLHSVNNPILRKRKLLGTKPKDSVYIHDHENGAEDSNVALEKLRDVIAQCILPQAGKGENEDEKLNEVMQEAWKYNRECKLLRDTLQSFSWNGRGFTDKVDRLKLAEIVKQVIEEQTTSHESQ
Chain of Protein kinase C iota type (Homo sapiens) (P41743 whole entry): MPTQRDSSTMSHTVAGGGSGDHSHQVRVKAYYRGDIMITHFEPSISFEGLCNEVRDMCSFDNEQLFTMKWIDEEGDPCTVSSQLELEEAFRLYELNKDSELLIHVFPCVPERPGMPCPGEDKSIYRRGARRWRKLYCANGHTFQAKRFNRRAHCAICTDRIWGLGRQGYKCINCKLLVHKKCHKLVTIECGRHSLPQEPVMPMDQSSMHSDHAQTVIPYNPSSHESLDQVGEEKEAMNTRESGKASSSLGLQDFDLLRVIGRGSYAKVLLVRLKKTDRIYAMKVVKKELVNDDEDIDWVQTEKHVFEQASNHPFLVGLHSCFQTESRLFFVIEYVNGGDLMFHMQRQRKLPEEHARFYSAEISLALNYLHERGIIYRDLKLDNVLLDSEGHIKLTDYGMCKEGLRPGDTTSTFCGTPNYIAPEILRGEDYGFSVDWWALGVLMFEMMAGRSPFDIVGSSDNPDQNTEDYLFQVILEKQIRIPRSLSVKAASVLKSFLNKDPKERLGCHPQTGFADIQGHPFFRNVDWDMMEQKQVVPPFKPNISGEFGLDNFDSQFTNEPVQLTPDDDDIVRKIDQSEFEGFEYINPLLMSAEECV
Chain of Serine/threonine-protein kinase Nek2 (Homo sapiens) (P51955 whole entry): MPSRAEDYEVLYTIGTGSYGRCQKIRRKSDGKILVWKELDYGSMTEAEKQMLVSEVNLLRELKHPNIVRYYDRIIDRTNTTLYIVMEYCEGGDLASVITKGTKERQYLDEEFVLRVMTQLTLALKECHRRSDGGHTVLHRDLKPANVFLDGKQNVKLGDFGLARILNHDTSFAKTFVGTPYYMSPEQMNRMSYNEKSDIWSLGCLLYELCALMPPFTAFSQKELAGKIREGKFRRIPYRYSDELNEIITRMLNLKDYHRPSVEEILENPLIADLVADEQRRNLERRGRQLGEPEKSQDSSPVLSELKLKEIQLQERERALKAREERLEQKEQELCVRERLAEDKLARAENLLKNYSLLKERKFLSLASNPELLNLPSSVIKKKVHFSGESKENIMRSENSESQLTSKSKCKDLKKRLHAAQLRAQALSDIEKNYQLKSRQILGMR
Chain of Tyrosine-protein kinase CSK (Homo sapiens) (P41240 2-450 limits assumed): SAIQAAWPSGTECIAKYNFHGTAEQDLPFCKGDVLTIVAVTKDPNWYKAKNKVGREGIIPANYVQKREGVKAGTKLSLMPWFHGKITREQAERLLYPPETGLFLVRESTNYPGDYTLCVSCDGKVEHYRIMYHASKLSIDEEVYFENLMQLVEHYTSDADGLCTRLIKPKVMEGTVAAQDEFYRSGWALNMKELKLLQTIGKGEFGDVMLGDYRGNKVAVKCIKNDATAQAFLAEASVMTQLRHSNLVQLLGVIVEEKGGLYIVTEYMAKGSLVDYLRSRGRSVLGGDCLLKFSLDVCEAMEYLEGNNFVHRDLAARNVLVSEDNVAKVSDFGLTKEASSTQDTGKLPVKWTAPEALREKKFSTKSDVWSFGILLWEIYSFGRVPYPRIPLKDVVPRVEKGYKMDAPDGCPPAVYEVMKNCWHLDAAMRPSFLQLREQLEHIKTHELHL

By IC50 is commonly meant the concentration that inhibits the measured activity by half. Read a high IC50 as a need for much substance. In general, inhibition refers to how much of the control response was suppressed. A higher inhibition goes with a strong effect. As for `O=C(O)c1ccc(Nc2ncc3c(n2)-c2ccc(Cl)cc2C(c2c(F)cccc2F)=NC3)cc1` [MLN-8054], the Activity in [1] is 115%; in [2], 92%; in [3], 100%; in series [4], 52%; in series [5], 110%; in [6] it was 107%. In addition, the Activity in series [7] amounted to 110%; in series [8], 92%; in the series filed under Homo sapiens it was 100%; in [9] it was 98%; in series [10], 109%; in series [11], 110%. For the same compound, the Activity in [12] is 92%; in [13], 130%; in series [15], 105%; in [16] it was 29%; in [17], 90%; in series [18], 109%. For the same compound, in [14], the concentration at 24 h is 400 nM. The outcome in the series with PC-3 [19] and in the series with PC-3 [20] was Active. The IC50 in the series with MDA-MB-231 was 740 nM; with SK-OV-3 it was 530 nM. In [21], this compound returned an inhibition of 80%.
